Our source for the Activity values is ChEMBL document CHEMBL1153617, “Synthesis of new acridines and hydrazones derived from cyclic beta-diketone for cytotoxic and antiviral evaluation” (2009).

Holding throughout (parameters): scale not given: the % may be the effect or the level left
Assay [1] concerns Hepatovirus A. The experiment in a line: Antiviral activity against HAV MBB in human HepG2 cells assessed as reduction in viral titer at 20 ug/ml by plaque reduction assay. The assay is classed as functional, Human hepatitis A virus Hu/Northern Africa/MBB/1978. In outline: (§1)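 HAV pre-mixed with compound (10 or 20 µg/10⁵ cells; virus at 10⁴ PFU/ml final), held overnight at 4 °C. Mixture inoculated onto HepG2 monolayers grown 2 days at 37 °C, then 1 h contact. Overlay of MEM with 1% agarose, incubated at 37 °C until plaques formed. Formalin-fixed, crystal violet-stained. Plaques counted; % reduction calculated against untreated virus control.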
A general note: Plaques are areas of infected cells; plaque reduction assays count them against a control.

The test system of assay [2] is Hepatovirus A. Kind of assay: Antiviral activity against HAV MBB in human HepG2 cells assessed as reduction in viral titer at 10 ug/ml by plaque reduction assay. The assay is classed as functional, Human hepatitis A virus Hu/Northern Africa/MBB/1978. In short, it runs like this:
as §1

Assay [3] relates to HepG2. Kind of assay: Cytotoxicity against human HepG2 cells assessed as reduction in cell growth at 10 umol/ml after 24 hrs by MTT assay relative to control. It counts as functional. In short, it runs like this:
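HepG2 grown in RPMI-1640 with 10% FCS. Cells taken at ~80% confluence, seeded 3×10³/well, incubated overnight at 37 °C, 5% CO₂. Compound exposure 24 h. Then PBS wash and MTT (0.5 mg/ml) for 4 h. Crystals dissolved in DMSO, OD read at 570 nm (reference 690 nm). Reported as % reduction in cell growth versus untreated control.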

For `CC1(C)CC(=O)C=C(NCc2nnc(Nc3ccccc3)s2)C1`, the results for the Activity in assay [1] and in assay [2] were 49% and 45.2%, respectively.
`CC1(C)CC(=O)C=C(NCC(=O)N/N=C\c2ccc(O)cc2)C1`: the Activity in assay [1] is listed as 15%; in assay [3] it was 40.32%; in assay [2] it was 9.4%.
Taken in the same sequence, the figures for `CC1(C)CC(=O)C=C(NCC(=O)N/N=C\c2ccc(Br)cc2)C1` were 27.3%, 40.06% and 43.3%.
With `COc1ccc(/C=N\NC(=O)CNC2=CC(=O)CC(C)(C)C2)cc1`, the Activity in assay [1] was 36.2%; in assay [3] it was 16.99%; in assay [2], 24.5%.
The corresponding values for `CC1(C)CC(=O)C=C(NCC(=O)NNC(=S)Nc2ccccc2)C1` are 39.6%, 54.84% and 18.8%.
For the molecule `CCOC(=O)CN1C2=C(C(=O)CC(C)(C)C2)C(c2ccc(O)cc2)C2=C1CC(C)(C)CC2=O`, the Activity in assay [1] came to 48.1%; in assay [3] it was 54.7%; in assay [2] it was 30.1%.
In the case of `CCOC(=O)CN1C2=C(C(=O)CC(C)(C)C2)C(c2ccc(OC)cc2)C2=C1CC(C)(C)CC2=O`, the Activity in assay [1] amounted to 45.2%; in assay [3], 37.99%; in assay [2] it was 24.5%.
For `CC1(C)CC(=O)C=C(NCC(=O)NN)C1`, the results for the Activity in assay [1], in assay [3] and in assay [2] were 34.9%, 57.4% and 33.9%, respectively.
As for `CCOC(=O)CNC1=CC(=O)CC(C)(C)C1`, the Activity is 15% in assay [1], 50% in assay [3] and 5.6% in assay [2].
With `CC1(C)CC(=O)C=C(NCC(=O)N/N=C\c2ccc(Cl)cc2)C1`, the Activity in assay [1] is given as 60.3%; in assay [2], 57.5%.
Regarding `CC1(C)CC(=O)C=C(NCC(=O)NNC(=O)NCCCl)C1`, the Activity is reported as 40.5% in assay [1], 58.29% in assay [3] and 42.4% in assay [2].
The corresponding values for `CCOC(=O)CN1C2=C(C(=O)CC(C)(C)C2)C(c2ccc(Cl)cc2)C2=C1CC(C)(C)CC2=O` are 47.1%, 54.14% and 30.1%.
As to `CCOC(=O)CN1C2=C(C(=O)CC(C)(C)C2)C(c2ccccc2)C2=C1CC(C)(C)CC2=O`, the Activity in assay [1] was found to be 60.3%; in assay [3] it was 3.32%; in assay [2], 37.7%.
The corresponding values for `CCOC(=O)CN1C2=C(C(=O)CC(C)(C)C2)C(c2ccc(Br)cc2)C2=C1CC(C)(C)CC2=O` are 52.8%, 49.17% and 47.1%.
For the molecule `CC1(C)CC(=O)C=C(NCc2nnc(S)n2-c2ccccc2)C1`, the Activity in assay [1] amounted to 30.1%; in assay [3], 35.64%; in assay [2], 28.3%.
For `CC1(C)CC(=O)C=C(NCC(=O)N/N=C\c2ccc([N+](=O)[O-])cc2)C1`, the results for the Activity in assay [1] and in assay [2] were 43.3% and 39.6%, respectively.
Turning to `CC1(C)CC(=O)C=C(NCC(=O)N/N=C\c2ccccc2)C1`, the Activity was found to be 58.4% in assay [1] and 56.6% in assay [2].
Turning to `NC12CC3CC(CC(C3)C1)C2` [AMANTADINE], the figures for the Activity in assay [1] and in assay [2] were 45.2% and 30.1%, respectively.
